Assay results taken from ChEMBL document CHEMBL4007382 (Eur J Med Chem, 2017).

Assays:
[1] = target: Acetylcholinesterase (Electrophorus electricus, UniProt O42275); assay: Inhibition of electric eel AChE using S-acetylthiocholine iodide as substrate preincubated for 60 mins followed by substrate addition measured after 5 mins by Ellman's method
[2] = target: Cholinesterase (Equus caballus, UniProt P81908); assay: Inhibition of equine serum BuChE using S-butyrylthiocholine iodide as substrate preincubated for 60 mins followed by substrate addition measured after 5 mins by Ellman's method
Cholinesterase, sequence (P81908 whole entry): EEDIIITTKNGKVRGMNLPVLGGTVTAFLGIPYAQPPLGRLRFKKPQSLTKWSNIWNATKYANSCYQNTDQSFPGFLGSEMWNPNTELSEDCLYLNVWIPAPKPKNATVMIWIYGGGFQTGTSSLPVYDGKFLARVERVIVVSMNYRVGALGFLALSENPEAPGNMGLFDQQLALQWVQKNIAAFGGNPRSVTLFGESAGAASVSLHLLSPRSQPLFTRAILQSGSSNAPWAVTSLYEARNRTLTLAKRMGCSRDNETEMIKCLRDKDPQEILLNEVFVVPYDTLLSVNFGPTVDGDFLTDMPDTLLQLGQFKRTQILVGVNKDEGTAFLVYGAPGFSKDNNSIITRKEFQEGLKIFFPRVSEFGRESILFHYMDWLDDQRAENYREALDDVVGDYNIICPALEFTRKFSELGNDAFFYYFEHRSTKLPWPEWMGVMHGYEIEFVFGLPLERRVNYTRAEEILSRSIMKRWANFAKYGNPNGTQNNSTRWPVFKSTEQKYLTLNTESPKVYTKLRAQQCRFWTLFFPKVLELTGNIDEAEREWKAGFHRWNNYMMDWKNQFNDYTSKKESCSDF
Method in brief: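 Equine serum BChE (0.1 U/mL) in 100 mM sodium phosphate, pH 8, was preincubated at 37°C for 60 min with seven inhibitor concentrations (top 1×10^-5 M; stocks in acetonitrile:water 1:9). Added mix contained BTCh 2.5 mM and DTNB 3.4 mM. A412 was read for 5 min at 37°C, with enzyme-free blank subtracted. Triplicates.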

Acetylcholinesterase, sequence (O42275 whole entry): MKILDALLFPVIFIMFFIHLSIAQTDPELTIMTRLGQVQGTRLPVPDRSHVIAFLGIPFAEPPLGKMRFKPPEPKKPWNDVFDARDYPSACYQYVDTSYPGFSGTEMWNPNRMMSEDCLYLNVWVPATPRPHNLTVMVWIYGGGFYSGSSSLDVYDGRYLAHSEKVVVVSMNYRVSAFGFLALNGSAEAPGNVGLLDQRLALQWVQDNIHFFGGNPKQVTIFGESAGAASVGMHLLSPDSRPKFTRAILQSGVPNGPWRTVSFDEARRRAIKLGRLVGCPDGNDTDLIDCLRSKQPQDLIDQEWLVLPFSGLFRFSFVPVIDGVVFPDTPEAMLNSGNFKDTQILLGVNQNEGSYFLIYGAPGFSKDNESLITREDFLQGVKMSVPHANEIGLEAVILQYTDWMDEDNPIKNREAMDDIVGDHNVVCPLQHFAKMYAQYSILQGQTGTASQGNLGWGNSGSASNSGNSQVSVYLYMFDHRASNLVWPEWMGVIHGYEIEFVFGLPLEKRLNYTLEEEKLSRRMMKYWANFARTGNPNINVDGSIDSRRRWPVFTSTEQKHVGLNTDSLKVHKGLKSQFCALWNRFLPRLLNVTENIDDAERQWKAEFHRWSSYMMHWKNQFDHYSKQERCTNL

| Structure (SMILES) | IC50 [1] | IC50 [2] |
| --- | --- | --- |
| CN(C)C(=O)Oc1cc(OC(=O)N(C)C)cc(C(O)CNC(C)(C)c2ccccc2)c1 (stereo not given) | > 100000 nM | 476 nM |
| CN(C)C(=O)Oc1cc(OC(=O)N(C)C)cc(C(O)CNC2CCCC2)c1 (stereo not given) | 65900 nM | 130 nM |
| CN(C)C(=O)Oc1cc(OC(=O)N(C)C)cc(C(O)CNc2ccc(I)cc2)c1 (stereo not given) | > 100000 nM | 4700 nM |
| CN(C)C(=O)Oc1cc(OC(=O)N(C)C)cc(C(O)CN2CCCCC2)c1 (stereo not given) | > 100000 nM | 100 nM |
| CN(C)C(=O)Oc1cc(OC(=O)N(C)C)cc(C(O)CNc2ccccc2)c1 (stereo not given) | > 100000 nM | 2400 nM |
| CN(C)C(=O)Oc1cc(OC(=O)N(C)C)cc(C(O)CN2CCCC2)c1 (stereo not given) | 41300 nM | 253 nM |
| C#Cc1cccc(NCC(O)c2cc(OC(=O)N(C)C)cc(OC(=O)N(C)C)c2)c1 (stereo not given) | > 100000 nM | 686 nM |
| CN(C)C(=O)Oc1cc(OC(=O)N(C)C)cc(C(O)CNC2CCCCC2)c1 (stereo not given) | > 100000 nM | 224 nM |
| CCN(C)C(=O)Oc1cc(OC(=O)N(C)CC)cc(C(O)CNC(C)(C)C)c1 (stereo not given) | > 100000 nM | 113 nM |
| CCN(C)C(=O)Oc1cc(OC(=O)N(C)CC)cc(C(O)CN2CCCCC2)c1 (stereo not given) | > 100000 nM | 108 nM |
